Experimental data collected from several papers.
Each line is one published result; the experiments were not run side by side.
Target: Serine/threonine-protein kinase 10 (STK10, Homo sapiens, UniProt O94804)

Nc1ncc(-c2nc(N3CCOCC3)nc(N3CCOCC3)n2)c(C(F)F)n1 — remaining binding (binding; competition with immobilised ligand; 10 µM): 64%
O=c1[nH]c2ccccc2n1C1CCN(Cc2ccc(-c3[nH]c4cc5ncnc5cc4nc3-c3ccccc3)cc2)CC1 — remaining signal (cell-free assay; 0.5 µM): 92.6%
Cn1cncc1[C@@](O)(COc1ccc(C#N)cc1-c1ccc(OC(F)(F)F)cc1)c1ccc(C#N)cc1 — remaining binding (cell-free assay; competition with immobilised ligand; 1 µM): 100%
Cc1nn(C)cc1-c1nc2c(N3CCN(Cc4ccc(Cl)cc4)CC3)c(Cl)cnc2[nH]1 — remaining binding (binding; competition with immobilised ligand; 1 µM): 100%
CC(C)(C)c1cc(C=C(C#N)C#N)cc(Br)c1O — remaining activity (enzyme activity; inhibitor; 0.5 µM): 95.4%
N#CC1(c2ccccn2)CCN(Cc2cc(C(=O)O)c(=O)n3ccccc23)CC1 — remaining binding (cell-free assay; competition with immobilised ligand; 1 µM): 100%
COc1ncccc1-c1cnn2ccc(N3CCN(C(=O)OC(C)C)CC3)nc12 — remaining binding (binding; competition with immobilised ligand; 1 µM): 63%
COc1cc(Nc2ncc(F)c(Nc3ccc4c(n3)NC(=O)C(C)(C)O4)n2)cc(OC)c1OC — inhibition (binding; 10 µM): 100%
